Experimental data from ChEMBL document CHEMBL2157970, “New prenylated isoflavonoids as protein tyrosine phosphatase 1B (PTP1B) inhibitors from Erythrina addisoniae” (Bioorg Med Chem, 2012).

Assays:
[1] = target: T1, Tyrosine-protein phosphatase non-receptor type 1 (Homo sapiens, UniProt P18031); experiment: Inhibition of human recombinant PTP1B using p-nitrophenyl phosphate as substrate after 30 mins
T1 sequence (P18031 whole entry): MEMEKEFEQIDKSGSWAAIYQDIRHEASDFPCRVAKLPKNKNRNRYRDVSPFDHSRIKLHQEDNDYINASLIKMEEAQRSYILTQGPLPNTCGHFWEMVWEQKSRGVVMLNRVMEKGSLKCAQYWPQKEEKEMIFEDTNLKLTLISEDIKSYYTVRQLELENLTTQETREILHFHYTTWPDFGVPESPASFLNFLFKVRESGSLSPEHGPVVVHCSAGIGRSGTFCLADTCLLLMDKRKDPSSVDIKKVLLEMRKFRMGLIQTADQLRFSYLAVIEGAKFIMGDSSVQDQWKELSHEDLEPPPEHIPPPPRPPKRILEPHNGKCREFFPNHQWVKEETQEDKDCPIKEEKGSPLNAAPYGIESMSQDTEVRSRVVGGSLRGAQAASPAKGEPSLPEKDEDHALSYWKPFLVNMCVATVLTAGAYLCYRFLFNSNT
In short: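 Human recombinant enzyme (0.05–0.1 µg) with 2 mM p-NPP in 50 mM citrate pH 6.0, 0.1 M NaCl, 1 mM EDTA, 1 mM DTT, 37 °C for 30 min. IC50 by regression, mean ± SD of three replicates.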

MDA-MB-231 [2] = experiment: Cytotoxicity against human MDA-MB-231 cells after 48 hrs by MTT assay; format: functional, cell-based
In short: (§1)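 Cells kept in DMEM with 10% heat-inactivated FBS, 4.5 g/L D-glucose, sodium pyruvate and L-glutamine at 37 °C, 5% CO2. Seeded at 1 × 10^4 cells/well, left to adhere 24 h, then exposed 48 h to a range of concentrations at 0.05% (v/v) DMSO final. MTT added for 4 h, absorbance at 550 nm. Viability taken relative to control wells; IC50 from triplicates, mean ± SD.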

[3] = Cytotoxicity against human MCF7/ADR cells after 48 hrs by MTT assay; format: functional, cell-based, NCI/ADR-RES; in short: as §1
MCF7 = experiment: Cytotoxicity against human MCF7 cells after 48 hrs by MTT assay; format: functional, cell-based; in short: as §1
MDA-MB-231 [4] = experiment: Ratio of tamoxifen IC50 to compound IC50 for human MDA-MB-231 cells; format: functional
NCI/ADR-RES = experiment: Ratio of tamoxifen IC50 to compound IC50 for human MCF7/ADR cells; format: functional
[5] = Homo sapiens, MDA-MB-231, 48 h, read-out: IC50
[6] = Homo sapiens, NCI/ADR-RES, 48 h, read-out: IC50
[7] = Homo sapiens, MCF7, 48 h, read-out: IC50

CC(C)=CCc1cc2c(=O)c(-c3ccc(O)cc3O)coc2c(CC=C(C)C)c1O [ERYTHRADDISON II] showed an IC50 [1] of 17.4 µM, an IC50 (MDA-MB-231 [2]; [5]) of 4.57 µM and an IC50 [3, 6] of 6.75 µM. For the same compound, the IC50 (MCF7; [7]) was 11.4 µM.
COc1cc2c(cc1[C@H]1COc3cc(O)cc(O)c3C1=O)C=CC(C)(C)O2 [ERYTHRADDISON IV] showed an IC50 [1] of 13.8 µM, an IC50 (MDA-MB-231 [2]; [5]) of 6.34 µM and an IC50 [3, 6] of 6.06 µM. It also gave an IC50 (MCF7; [7]) of 11 µM.
CC(C)=CCc1cc(-c2coc3c(CC=C(C)C)c(O)ccc3c2=O)ccc1O [ERYSUBIN F] showed an IC50 [1] of 7.8 µM.
In the case of COC(c1c2c(c(O)c3c(=O)c(-c4ccc(O)cc4)coc13)C=CC(C)(C)O2)C(O)C(C)(C)O (centres undefined) [ERYTHRADDISON I], the IC50 [1] is reported as greater than 30 µM, the IC50 (MDA-MB-231 [2]; mda-mb-231) is reported as “Not Active” and the IC50 ([3]; nci/adr-res) is reported as “Not Active”. For the same compound, the IC50 (MCF7; mcf7) was “Not Active”.
Compound CC/C(=C(\c1ccccc1)c1ccc(OCCN(C)C)cc1)c1ccccc1 [TAMOXIFEN] has an IC50 (MCF7; [7]) of 11.4 µM.
With COc1ccc([C@H]2COc3cc(O)cc(O)c3C2=O)cc1CC=C(C)C [ERYTHRADDISON III] the IC50 [1] was 4.6 µM, the IC50 (MDA-MB-231 [2]; [5]) was 6.92 µM and the IC50 [3, 6] was 9.22 µM. It also gave an IC50 (MCF7; [7]) of 6.84 µM.
For CC(C)=CCc1c2c(c(O)c3c(=O)c(-c4ccc(O)cc4)coc13)CC(C(C)(C)O)O2 (centres undefined) [ECHRENONE B10], the IC50 [1] was 24.2 µM, the “Ratio IC50” value (MDA-MB-231 [4]) was greater than 3 and the IC50 (MDA-MB-231 [2]; [5]) was 3.97 µM. The IC50 [3, 6] was 5.76 µM, the IC50 (MCF7; [7]) was 4.32 µM and the Ratio IC50 (NCI/ADR-RES) was 1.93.
